Columns and labels:
[1] = tested on: Human immunodeficiency virus 1; assay: microbe, parasite or virus in culture; assay type: functional, organism-based; conditions: Human immunodeficiency virus 1, U-87 MG
[2] = target: C-C chemokine receptor type 5 (Homo sapiens, UniProt P51681); assay: Inhibition of RANTES binding to C-C chemokine receptor type 5
[3] = tested on: Rattus norvegicus; assay: Area under curve (0-6 hr) value in rat at a concentration of 10 mg/kg after peroral administration.; assay type: ADME, organism-based; design: time < 6 hr, dose 10 mg/kg, route oral; conditions: in vivo, po
[4] = tested on: Rattus norvegicus; assay: Area under curve (0-6 hr) value in rat at a concentration of 10 mg/kg, peroral administration.; assay type: ADME, organism-based; design: time < 6 hr, dose 10 mg/kg, route oral; conditions: in vivo, po
[5] = tested on: Canis familiaris; assay: In vivo pharmacokinetic parameter, Area under curve (AUC) was measured in dog after 1 mg/kg iv administration
[6] = In vivo pharmacokinetic parameter, Area under curve (AUC) was measured in monkey after 2 mg/kg iv administration; conditions: simiiformes
[7] = Oral bioavailability was evaluated in monkey at a dose of 2 mg/kg; conditions: simiiformes, in vivo
[8] = tested on: Rattus norvegicus; assay: In vivo pharmacokinetic parameter, Area under curve (AUC) was measured in rat after 10 mg/kg iv administration; assay type: ADME, organism-based; design: dose 10 mg/kg, route intravenous
Summary of the method: (§1)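 Rat pharmacokinetics using the amorphous tartrate salt. Dosing was 10 mg/kg iv in 20% hydroxypropyl-β-cyclodextrin and 10 mg/kg po in 0.4% methylcellulose. […] Oral bioavailability was derived by comparing oral with iv exposure.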

[9] = In vivo pharmacokinetic parameter, half-life (t1/2) was measured in rat after 10 mg/kg iv administration; assay type: ADME, organism-based; design: dose 10 mg/kg, route intravenous
Summary of the method: as §1

[10] = tested on: Canis familiaris; assay: Oral bioavailability was evaluated in dog at a dose of 3 mg/kg; conditions: in vivo
[11] = In vivo pharmacokinetic parameter, half-life (t1/2) was measured in dog after 1 mg/kg iv administration
[12] = as above; remark: listed apart in the source
[13] = tested on: Rattus norvegicus; assay: Oral bioavailability was evaluated in rat at a dose of 10 mg/kg; assay type: ADME, organism-based; conditions: in vivo
Summary of the method: as §1

[14] = In vivo pharmacokinetic parameter, half-life (t1/2) was measured in monkey after 2 mg/kg iv administration; conditions: simiiformes

Chain of C-C chemokine receptor type 5 (P51681 whole entry): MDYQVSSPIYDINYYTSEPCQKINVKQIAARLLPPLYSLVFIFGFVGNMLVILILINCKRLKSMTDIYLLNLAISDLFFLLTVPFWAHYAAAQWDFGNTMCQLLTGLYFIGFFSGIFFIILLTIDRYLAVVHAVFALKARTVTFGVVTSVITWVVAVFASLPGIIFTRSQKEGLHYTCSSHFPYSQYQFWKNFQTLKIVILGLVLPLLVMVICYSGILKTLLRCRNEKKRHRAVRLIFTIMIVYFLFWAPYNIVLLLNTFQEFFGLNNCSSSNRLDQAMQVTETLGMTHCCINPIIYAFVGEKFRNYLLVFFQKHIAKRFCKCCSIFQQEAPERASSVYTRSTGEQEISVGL

Compound | IC50 [1] | Ki [2] | AUC 0-6h [3] | other results
CO/N=C(\c1ccc(Br)cc1)C1CCN(C2(C)CCN(C(=O)c3c(N)cccc3Cl)CC2)CC1 | 0.6 nM | 3.4 nM | 610 ng·h/mL | 
CCO/N=C(\c1ccc(Br)cc1)C1CCN(C2(C)CCN(C(=O)c3c(C)ccnc3C)CC2)CC1 | 0.2 nM | 1.1 nM | 2100 ng·h/mL | 
CO/N=C(\c1ccc(Br)cc1)C1CCN(C2(C)CCN(C(=O)c3c(C)cc[n+]([O-])c3C)CC2)CC1 | 5.6 nM | 18 nM | 2400 ng·h/mL | 
Cc1cccc(C)c1C(=O)N1CCC(C)(N2CCC(C(=O)c3ccc(Br)cc3)CC2)CC1 | 13 nM | 54 nM |  | 
Cc1cccc(C)c1C(=O)N1CCC(C)(N2CCC(Cc3ccc(Br)cc3)CC2)CC1 | 10 nM | 66 nM |  | AUC 0-6h [4]: 40 ng·h/mL
CO/N=C(\c1ccc(Br)cc1)C1CCN(C2(C)CCN(C(=O)c3c(C)cccc3O)CC2)CC1 | 4 nM |  | 3000 ng·h/mL | 
Cc1cccc(C)c1C(=O)N1CCC(C)(N2CCC(Oc3ccc(Br)cc3)CC2)CC1 |  | 29 nM |  | 
COc1ccc(S(=O)(=O)c2ccc(CC3CCN(C4CCN(C(=O)c5ccc(F)c6ccccc56)CC4)CC3)cc2)cc1 |  | 66 nM |  | 
CO/N=C(\c1ccc(Br)cc1)C1CCN(C2(C)CCN(C(=O)c3c(C)cccc3N)CC2)CC1 | 0.5 nM | 4.5 nM | 1300 ng·h/mL | 
CO/N=C(/c1ccc(Br)cc1)C1CCN(C2CCN(C(=O)c3c(C)cccc3C)CC2)CC1 | 1.2 nM | 2 nM | 1400 ng·h/mL | 
CO/N=C(/c1ccc(Br)cc1)C1CCN(C2(C)CCN(C(=O)c3c(C)cccc3C)CC2)CC1 | 2.8 nM | 25 nM | 1200 ng·h/mL | 
CON=C(c1ccc(Br)cc1)C1CCN(C2(C)CCN(C(=O)c3c(C)cccc3C)CC2)CC1 | 1.5 nM |  | 2100 ng·h/mL | 
Cc1cccc(C)c1C(=O)N1CCC(C)(N2CCC(Nc3ccc(Br)cc3)CC2)CC1 | 5.5 nM |  | 150 ng·h/mL | 
CO/N=C(\c1ccc(Br)cc1)C1CCN(C2(C)CCN(C(=O)c3c(C)ccnc3C)CC2)CC1 | 0.5 nM | 1.1 nM | 1900 ng·h/mL | 
CCO/N=C(\c1ccc(Br)cc1)C1CCN(C2(C)CCN(C(=O)c3c(C)cccc3C)CC2)CC1 | 1.3 nM | 1.8 nM | 1000 ng·h/mL | 
CCO/N=C(/c1ccc(Br)cc1)C1CCN(C2(C)CCN(C(=O)c3c(C)cccc3C)CC2)CC1 | 9.2 nM | 48 nM |  | 
CCO/N=C(\c1ccc(Br)cc1)C1CCN(C2(C)CCN(C(=O)c3c(C)cc[n+]([O-])c3C)CC2)CC1 [ANCRIVIROC] | 0.6 nM | 2.1 nM | 6500 ng·h/mL | AUC [5]: 2800 ng·h/mL; AUC [6]: 7400 ng·h/mL; BA [7]: 52%; AUC [8]: 13000 ng·h/mL; half-life [9]: 5 h; BA [10]: 92%; half-life [11]: 10 h; half-life [12]: 10 h; BA [13]: 63%; half-life [14]: 6 h

Reference: ChEMBL document CHEMBL1134621, “Discovery of 4-[(Z)-(4-bromophenyl)- (ethoxyimino)methyl]-1'-[(2,4-dimethyl-3- pyridinyl)carbonyl]-4'-methyl-1,4'- bipiperidine N-oxide (SCH 351125): an orally bioavailable human CCR5 antagonist for the treatment of HIV infection” (J Med Chem, 2001)
